Tests used:
[1] = AUC (0 to infinity) in CD-1 mouse at 2 mg/kg, iv administered as single bolus dose by LC-MS/MS analysis; assay type: ADME, organism-based; set-up: time infinity, dose 2 mg/kg, route intravenous; conditions: plasma
Procedure, shortened: (§1)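 Single 2 mg/kg IV bolus via lateral tail vein to male CD-1 mice. Mice euthanized at 0.083–24 h, 3 per time point (27 animals); cardiac-puncture blood into heparin on ice, plasma spun at 4 °C and immediately extracted with acetonitrile/0.1% formic acid plus IS, LC-MS/MS. Noncompartmental CL = Dose/AUC0–inf, t1/2 = 0.693/k, Vss from AUMC/AUC, MRT = Vss/CL.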

Plasma [2] = test: Drug metabolism in CD-1 mouse plasma assessed as hydrolysis metabolite formation rate by LC-MS/MS analysis; assay type: ADME, cell-free; conditions: for Km: read-out: Km(app)
Procedure, shortened: (§2)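 Mouse plasma depletion kinetics at 37 °C, substrate range 0.0023–5 µM, up to 3 h; samples quenched into acetonitrile/tolbutamide, LC-MS/MS. CLint per concentration from t1/2; apparent Vmax and Km fitted by nonlinear regression to Michaelis-Menten, formation rate simulated from fit; mean of two replicates.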

[3] = Half life in CD-1 mouse at 2 mg/kg, iv administered as single bolus dose by LC-MS/MS analysis; assay type: ADME, organism-based; set-up: dose 2 mg/kg, route intravenous; conditions: in vivo; procedure, shortened: as §1
[4] = Drug metabolism in CD-1 mouse liver microsomes assessed as hydrolysis metabolite formation rate by LC-MS/MS analysis; assay type: ADME; conditions: for Km: read-out: Km(app)
Procedure, shortened: (§3)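 Mouse liver microsomes 0.25 mg/mL in 0.1 M phosphate pH 7.4, with or without 1 mM NADPH, substrate 0.0023–5 µM; sampling to 40 min into acetonitrile/IS, LC-MS/MS depletion. Hydrolysis Vmax/Km solved from no-NADPH incubations, then NADPH-dependent constants; metabolite formation rate simulated from fitted constants; duplicates.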

[5] = Plasma clearance in CD-1 mouse at 2 mg/kg, iv administered as single bolus dose by LC-MS/MS analysis; assay type: ADME, organism-based; set-up: dose 2 mg/kg, route intravenous; procedure, shortened: as §1
Plasma [6] = test: Drug metabolism in CD-1 mouse plasma assessed as maximum intrinsic clearance for hydrolysis metabolite formation by LC-MS/MS analysis; assay type: ADME, cell-free; procedure, shortened: as §2
[7] = Volume of distribution at steady state in CD-1 mouse at 2 mg/kg, iv administered as single bolus dose by LC-MS/MS analysis; assay type: ADME, organism-based; set-up: dose 2 mg/kg, route intravenous; conditions: in vivo, read-out: Vdss; procedure, shortened: as §1
[8] = Mean residence time in CD-1 mouse at 2 mg/kg, iv administered as single bolus dose by LC-MS/MS analysis; assay type: ADME, organism-based; set-up: dose 2 mg/kg, route intravenous; conditions: in vivo; procedure, shortened: as §1
[9] = Ratio of drug level in blood to plasma in CD-1 mouse at 1 uM treated 20 mins after amide hydrolysis inhibitor DFP challenge measured after 1 hr by LC-MS/MS analysis; assay type: ADME; conditions: whole blood
Procedure, shortened: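 Fresh whole blood pre-incubated 20 min with 100 µM DFP, warmed to 37 °C, spiked to 1 µM, incubated 1 h, then plasma separated; reference plasma spiked at 1 µM. Extracted with 6 volumes acetonitrile/IS, LC-MS/MS; ratio = reference plasma peak area / treated plasma peak area.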

[10] = Fraction unbound in CD-1 mouse liver microsomes after 7 hrs by equilibrium dialysis method; assay type: ADME
Procedure, shortened: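 Equilibrium dialysis of 0.25 mg/mL mouse liver microsomes in phosphate buffer against PBS, 7 h at 37 °C, 5% CO2, test compound 0.1, 0.5 or 2 µM, triplicate; LC-MS/MS; fraction unbound = buffer/microsome concentration.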

[11] = Drug metabolism in CD-1 mouse NADPH-fortified liver microsomes assessed as hydrolysis metabolite formation rate by LC-MS/MS analysis; assay type: ADME; conditions: for Km: read-out: Km(app); procedure, shortened: as §3
[12] = In vitro half life in CD-1 mouse plasma at 0.83 uM by LC-MS/MS analysis; assay type: ADME, cell-free
Procedure, shortened: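 Screening stability: compound at 0.83 µM in mouse plasma at 37 °C, up to 3 h; timed aliquots quenched into acetonitrile with tolbutamide IS, centrifuged, LC-MS/MS; half-life from depletion, CLint = (0.693/t1/2)/plasma concentration.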

[13] = Fraction unbound in CD-1 mouse plasma after 7 hrs by equilibrium dialysis method; assay type: ADME, cell-free
Procedure, shortened: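 Mouse plasma pre-treated 20 min with 100 µM DFP to block hydrolysis, spiked at 0.1, 0.5 or 2 µM, equilibrium dialysis against PBS for 7 h at 37 °C, 5% CO2, triplicate; matrix-matched samples extracted with acetonitrile/IS, LC-MS/MS; fu = buffer/plasma concentration.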

For `CC(C)NC(=O)[C@H]1CC[C@@H](n2/c(=N/C(=O)c3cc(F)cc(F)c3)[nH]c3ccc(CN4CCC(C(C)(C)O)CC4)cc32)CC1`, which AUC(0-inf) [1] is on record?
Its AUC(0-inf) is 0.957 µM·h.

And the “Vmax(app)” value (Plasma [2])?
Its value is 3.81 pmol/min/mL.

What about the Km (Plasma [2]) of the same compound?
The Km was 0.357 µM.

What about the half-life [3] of the same compound?
The half-life was 1.01 h.

What about the “Vmax(app)” value [4] of the same compound?
Its value is 5.12 pmol/min/mg.

What about the Km [4] of the same compound?
Its Km is 0.0292 µM.

What about the clearance [5] of the same compound?
The clearance was 58.5 mL/min/kg.

And the CL (Plasma [6])?
Its CL is 10.7 uL/min.ml.

What about the Vd [7] of the same compound?
The Vd was 4.49 L/kg.

And the MRT [8]?
Its MRT is 1.28 h.

What about the blood plasma ratio at 1 h, 1 µM [9] of the same compound?
The blood plasma ratio at 1 h, 1 µM was 0.9.

And the fraction unbound at 7 h [10]?
The fraction unbound at 7 h was 0.53.

And the “Vmax(app)” value [11]?
Its value is 143 pmol/min/mg.

What about the Km [11] of the same compound?
The Km was 0.936 µM.

And the half-life at 0.83 µM [12]?
Its half-life at 0.83 µM is 2.9 h.

What about the fraction unbound at 7 h [13] of the same compound?
The fraction unbound at 7 h was 0.046.

With `CC(C)NC(=O)[C@H]1CC[C@@H](n2/c(=N/C(=O)c3cccc(C(F)(F)F)c3)[nH]c3ccc(CN4CCC(C(C)(C)O)CC4)cc32)CC1` as the compound, how does the AUC(0-inf) [1] read?
The AUC(0-inf) was 1.2 µM·h.

What about the “Vmax(app)” value (Plasma [2]) of the same compound?
Its value is 1.14 pmol/min/mL.

What about the Km (Plasma [2]) of the same compound?
The Km was 0.68 µM.

What about the half-life [3] of the same compound?
The half-life was 2.2 h.

And the “Vmax(app)” value [4]?
Its value is 5.38 pmol/min/mg.

What about the Km [4] of the same compound?
Its Km is 0.261 µM.

What about the clearance [5] of the same compound?
The clearance was 44.3 mL/min/kg.

And the CL (Plasma [6])?
Its CL is 1.68 uL/min.ml.

What about the Vd [7] of the same compound?
The Vd was 7.78 L/kg.

What about the MRT [8] of the same compound?
The MRT was 2.92 h.

And the blood plasma ratio at 1 h, 1 µM [9]?
The blood plasma ratio at 1 h, 1 µM was 0.9.

What about the fraction unbound at 7 h [10] of the same compound?
Its fraction unbound at 7 h is 0.22.

And the “Vmax(app)” value [11]?
Its value is 194 pmol/min/mg.

And the Km [11]?
Its Km is 1.95 µM.

And the half-life at 0.83 µM [12]?
Its half-life at 0.83 µM is 8.5 h.

What about the fraction unbound at 7 h [13] of the same compound?
The fraction unbound at 7 h was 0.012.
